The nature of assay [1]: Inhibition of beta-hematin formation. The assay is classed as functional.
The test system of assay [2] is Staphylococcus aureus. Put plainly: Antimicrobial activity against Staphylococcus aureus ATCC 29213 by CLSI method. The assay is classed as functional, organism-based.
The subject of assay [3] is Plasmodium falciparum. Kind of assay: Antimalarial activity against chloroquine-sensitive Plasmodium falciparum D6 assessed as plasmodial LDH activity. The assay is classed as functional, organism-based.
The subject of assay [4] is Staphylococcus aureus. Put plainly: Antimicrobial activity against methicillin-resistant Staphylococcus aureus ATCC 43300 by CLSI method. The format is functional, organism-based.
For another assay, the system named is Pseudomonas aeruginosa. Put plainly: Antimicrobial activity against Pseudomonas aeruginosa ATCC 27853 by CLSI method. The format is functional, organism-based. A digest of the protocol: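 Antibacterial testing used CLSI/NCCLS broth dilution for aerobically growing bacteria, with 20 as the highest test concentration.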
Another assay relates to Leishmania donovani. Put plainly: Antileishmanial activity against Leishmania donovani promastigote by Alamar Blue assay. The format is functional, organism-based. For orientation: Alamar Blue is a resazurin reagent that responds to reducing activity.
A further assay has as its system Escherichia coli. Kind of assay: Antimicrobial activity against Escherichia coli ATCC 35218 by CLSI method. The format is functional, organism-based.
Assay [5] deals with Plasmodium falciparum. Put plainly: Antimalarial activity against chloroquine-resistant Plasmodium falciparum W2 assessed as plasmodial LDH activity. The format is functional, organism-based.
Assay [6] concerns Mycobacterium intracellulare. Put plainly: Antimicrobial activity against Mycobacterium intracellulare ATCC 23068 by Franzblau method. The format is functional, organism-based.
The subject of a further assay is Vero. Kind of assay: Cytotoxicity against african green monkey Vero cells upto 23.8 […] by neutral dye assay. The assay is classed as cell-based, Chlorocebus sabaeus. A digest of the protocol: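 Vero monkey kidney cells were exposed to compound up to a highest concentration of 23.8, with viability read by neutral red uptake.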

The term IC50 denotes the midpoint of a concentration-inhibition curve. For orientation: IC90 means the concentration needed for an effect of 90%. In general, MIC refers to the lowest concentration that inhibits growth of the organism.

Structures are written as SMILES. ≈ marks a conversion by molar mass, not a printed value. Calls of active or inactive are those of the source. Unless noted, no cut-off for these calls is given here.

In the case of `COc1cc(NC(C)CCCNC(=O)CC[C@@H](NC(=O)[C@H](N)CCCCN)C(=O)O)c2ncccc2c1` (stereo partly specified), the IC50 in [1] is above 1000 µM; with Plasmodium falciparum [3], “Not Active”; in the assay with Leishmania donovani (Leishmania donovani, read-out: IC50) it was 20.1 µg/mL (≈ 38.9 µM); with Plasmodium falciparum [5], “Not Active”; in the assay with Vero, “Non-toxic”. Further, the outcome (in the assay with Staphylococcus aureus [2]; with Staphylococcus aureus [4]; in the assay with Pseudomonas aeruginosa; with Escherichia coli; in assay [6]) was inactive. The compound also displayed an IC90 with Leishmania donovani (Leishmania donovani) of 36 µg/mL (≈ 69.7 µM).

Consider `COc1cc(NC(C)CCCNC(=O)C[C@H](NC(=O)[C@@H](N)CCCN)C(=O)O)c2ncccc2c1` (stereo partly specified), for which the outcome (in the assay on Staphylococcus aureus [2]; in the assay on Staphylococcus aureus [4]; with Pseudomonas aeruginosa; in the assay with Escherichia coli; in assay [6]) was inactive.

Consider `COc1cc(NC(C)CCCNC(=O)CC[C@H](NC(=O)[C@@H](N)CCCN)C(=O)O)c2ncccc2c1` (stereo partly specified), for which the IC50 in assay [1] was above 1000 µM; in the assay on Plasmodium falciparum [3], “Not Active”; in the assay with Leishmania donovani, “Not Active”; in the assay with Plasmodium falciparum [5], “Not Active”; with Vero it was “Non-toxic”. Further, the result (in the assay on Staphylococcus aureus [2]; in the assay on Staphylococcus aureus [4]; in the assay with Pseudomonas aeruginosa; in the assay with Escherichia coli; in [6]) was inactive. In addition, the IC90 result with Leishmania donovani is “inactive”.

As for `COc1cc(NC(C)CCCNC(=O)CC[C@@H](NC(=O)[C@H](N)CCCNC(=N)N)C(=O)O)c2nc(C(C)(C)C)ccc2c1` (stereo partly specified), the IC50 in [1] is above 1000 µM; in the assay with Plasmodium falciparum [3], “Not Active”; with Leishmania donovani it was “Not Active”; in the assay on Plasmodium falciparum [5], “Not Active”; with Vero, “Non-toxic”. Besides, the result (in the assay with Staphylococcus aureus [2]; in the assay on Staphylococcus aureus [4]; in the assay with Pseudomonas aeruginosa; with Escherichia coli; in [6]) was inactive. In the assay with Leishmania donovani, the IC90 entry is “inactive”.

For `COc1cc(NC(C)CCCNC(=O)CC[C@@H](NC(=O)[C@H](N)CCCNC(=N)N)C(=O)O)c2ncccc2c1` (stereo partly specified), the IC50 in assay [1] is above 1000 µM; in the assay with Plasmodium falciparum [3], “Not Active”; in the assay with Leishmania donovani it was “Not Active”; with Plasmodium falciparum [5], “Not Active”; in the assay with Vero, “Non-toxic”. The result (in the assay with Staphylococcus aureus [2]; in the assay with Staphylococcus aureus [4]; in the assay with Pseudomonas aeruginosa; in the assay on Escherichia coli; in assay [6]) was inactive. Besides, the IC90 result in the assay on Leishmania donovani was “inactive”.

`O=C(O)c1cn(C2CC2)c2cc(N3CCNCC3)c(F)cc2c1=O` [CIPROFLOXACIN] showed an MIC in [6] of 0.63 µg/mL (≈ 1.9 µM).

`COc1cc(NC(C)CCCN)c2nc(C(C)(C)C)ccc2c1` (stereo unspecified) had an IC50 in [1] of 2.9 µM.

On to `COc1cc(NC(C)CCCNC(=O)CC[C@H](NC(=O)[C@@H](N)CCCCN)C(=O)O)c2ncccc2c1` (stereo partly specified), for which the outcome (in the assay with Staphylococcus aureus [2]; in the assay on Staphylococcus aureus [4]; in the assay on Pseudomonas aeruginosa; with Escherichia coli; in [6]) was inactive. In addition, the IC50 result was “Not Active” in the assay on Plasmodium falciparum [3], “Not Active” with Leishmania donovani, “Not Active” in the assay with Plasmodium falciparum [5] and “Non-toxic” with Vero. Also, the IC90 entry with Leishmania donovani was “inactive”.

In the case of `COc1cc(NC(C)CCCNC(=O)NCCCC[C@H](N)C(=O)O)c2nc(C(C)(C)C)ccc2c1` (stereo partly specified), the IC50 is above 1000 µM in [1]; “Not Active” in the assay on Plasmodium falciparum [3]; “Not Active” with Leishmania donovani; “Not Active” with Plasmodium falciparum [5]; “Non-toxic” in the assay on Vero. Besides, the outcome (in the assay on Staphylococcus aureus [2]; in the assay with Staphylococcus aureus [4]; in the assay on Pseudomonas aeruginosa; with Escherichia coli; in assay [6]) was inactive. Further, the IC90 result in the assay with Leishmania donovani was “inactive”.

`COc1cc(NC(C)CCCNC(=O)NCCC[C@@H](N)C(=O)O)c2ncccc2c1` (stereo partly specified): the IC50 in [1] was above 1000 µM; with Plasmodium falciparum [3], “Not Active”; in the assay with Leishmania donovani, “Not Active”; in the assay on Plasmodium falciparum [5] it was “Not Active”; in the assay with Vero it was “Non-toxic”. In addition, the result (with Staphylococcus aureus [2]; in the assay on Staphylococcus aureus [4]; in the assay with Pseudomonas aeruginosa; in the assay on Escherichia coli; in assay [6]) was inactive. In addition, the IC90 result with Leishmania donovani is “inactive”.

For the compound `COc1cc(NC(C)CCCNC(=O)CC[C@@H](NC(=O)[C@H](N)CCCN)C(=O)O)c2nc(C(C)(C)C)ccc2c1` (stereo partly specified), the IC50 in [1] is above 1000 µM; in the assay on Plasmodium falciparum [3], “Not Active”; with Leishmania donovani, “Not Active”; with Plasmodium falciparum [5], “Not Active”; in the assay with Vero, “Non-toxic”. Also, the result (in the assay with Staphylococcus aureus [2]; in the assay on Staphylococcus aureus [4]; with Pseudomonas aeruginosa; with Escherichia coli; in [6]) was inactive. Also, the IC90 result with Leishmania donovani is “inactive”.

As for `COc1cc(NC(C)CCCNC(=O)CC[C@@H](NC(=O)[C@H](N)CCCN)C(=O)O)c2ncccc2c1` (stereo partly specified), the half-inhibitory concentration (IC50) in assay [1] is above 1000 µM; in the assay with Plasmodium falciparum [3], “Not Active”; in the assay with Leishmania donovani it was “Not Active”; in the assay on Plasmodium falciparum [5], “Not Active”; with Vero it was “Non-toxic”. Also, the outcome (with Staphylococcus aureus [2]; with Staphylococcus aureus [4]; in the assay with Pseudomonas aeruginosa; with Escherichia coli; in assay [6]) was inactive. In the assay with Leishmania donovani, the IC90 entry is “inactive”.

Compound `N=C(N)c1ccc(OCCCCCOc2ccc(C(=N)N)cc2)cc1` [PENTAMIDINE] had an IC90 in the assay with Leishmania donovani (Leishmania donovani) of 3.8 µg/mL (≈ 11.2 µM).

For the compound `COc1cc(NC(C)CCCNC(=O)C[C@@H](NC(=O)[C@H](N)CCCCN)C(=O)O)c2nc(C(C)(C)C)ccc2c1` (stereo partly specified), the IC50 was above 1000 µM in assay [1]; “Not Active” with Plasmodium falciparum [3]; “Not Active” in the assay on Leishmania donovani; “Not Active” in the assay with Plasmodium falciparum [5]; “Non-toxic” in the assay with Vero. Further, the result (in the assay on Staphylococcus aureus [2]; with Staphylococcus aureus [4]; in the assay with Pseudomonas aeruginosa; in the assay with Escherichia coli; in [6]) was inactive. In addition, the IC90 entry in the assay on Leishmania donovani was “inactive”.

In the case of `COc1cc(NC(C)CCCNC(=O)NCCCC[C@H](N)C(=O)O)c2ncccc2c1` (stereo partly specified), the IC50 is above 1000 µM in assay [1]; “Not Active” in the assay on Plasmodium falciparum [3]; “Not Active” in the assay with Leishmania donovani; “Not Active” with Plasmodium falciparum [5]; “Non-toxic” in the assay with Vero. The outcome (with Staphylococcus aureus [2]; in the assay on Staphylococcus aureus [4]; in the assay on Pseudomonas aeruginosa; with Escherichia coli; in [6]) was inactive. Further, the IC90 result with Leishmania donovani was “inactive”.

As to `COc1cc(NC(C)CCCN)c2ncccc2c1` (stereo unspecified) [PRIMAQUINE], the IC50 was above 1000 µM in [1] and “Non-toxic” with Vero. In addition, the IC90 result in the assay on Leishmania donovani was “inactive”.

These data come from ChEMBL document CHEMBL2021883, “Amino acid, dipeptide and pseudodipeptide conjugates of ring-substituted 8-aminoquinolines: synthesis and evaluation of anti-infective, β-haematin inhibition and cytotoxic activities” (Eur J Med Chem, 2012).
